According to ChEMBL document CHEMBL1955833, “Wnt inhibition correlates with human embryonic stem cell cardiomyogenesis: a structure-activity relationship study based on inhibitors for the Wnt response” (J Med Chem, 2012):
The source made the active and inactive calls. The calls are words filed in the database; no cut-off is given here.

Assays:
[1] = Inhibition of beta-catenin-dependent canonical Wnt3 pathway in human HEK293T cells by luciferase reporter gene assay; type: cell-based; settings: HEK-293T
[2] = Inhibition of beta-catenin-dependent canonical Wnt3A pathway in human HEK293T cells at 1 uM by luciferase reporter gene assay; type: cell-based; settings: HEK-293T
How it was run: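 HEK293T cells transiently co-transfected with Super(8x)TOPflash (TCF-firefly luciferase), TK-Renilla luciferase for normalization, and a Wnt3A-expressing vector to activate the pathway. Compounds tested at a single concentration of 1 μM, alongside untreated and DMSO vehicle controls. Firefly signal normalized to Renilla.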

HEK-293T [3] = experiment: Cytotoxicity against human HEK293T cells at 0.2 to 20 uM after 24 hrs by alamar blue assay; type: cell-based
H9 [4] = experiment: Cardiogenic activity in human H9 cells after 14 days by MYH6-mCherry reporter gene assay relative to 4-[(1R,2S,6R,7S)-3,5-dioxo-4-azatricyclo[5.2.1.0~2,6~]dec-8-en-4-yl]-N-quinolin-8-ylbenzamide; type: functional
How it was run: (§1)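 hESC embryoid bodies grown to day 4, dissociated to single cells and plated in 384-well format with serial compound dilutions. At day 10 switched to serum-free medium with T3. At day 14 moved to PBS and imaged for red fluorescence. Total area and intensity of the MYH6-mCherry reporter were quantified per well and expressed as percent cardiogenesis, with the reference set to 100% at its maximum.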

[5] = Chemical stability in phosphate buffer pH 7.4 at 10 uM after 30 hrs by HPLC analysis; type: physicochemical; settings: pH 7.4, 30 h
How it was run: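 Degradation followed by HPLC, and half-life determined where degradation occurred.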

HEK-293T [6] = experiment: Inhibition of human recombinant TGFbeta2-induced Smad signaling in HEK293T cells at 0.01 to 5 uM by luciferase reporter gene assay; type: cell-based
How it was run: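 HEK293T cells carrying a SMAD response element reporter were stimulated with human recombinant TGFβ2. Compounds were incubated at 0.01, 0.1, 1 and 5 μM. Percent inhibition of the SMAD response was calculated relative to DMSO vehicle controls.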

H9 [7] = experiment: Cardiogenic activity in human H9 cells at < 0.15 uM after 14 days by MYH6-mCherry reporter gene assay relative to 4-[(1R,2S,6R,7S)-3,5-dioxo-4-azatricyclo[5.2.1.0~2,6~]dec-8-en-4-yl]-N-quinolin-8-ylbenzamide; type: functional, cell-based; how it was run: as §1
Embryonic stem cell = experiment: Cardiogenic activity in human embryonic stem cells at 50 uM by MYH6 reporter gene assay relative to control; type: functional, cell-based

| Structure (SMILES) | IC50 [1] [nM] | inhibition [2] [%] | Activity (H9 [4]) | further results |
| --- | --- | --- | --- | --- |
| CC1[C@H]2CC[C@@H]1[C@@H]1C(=O)N(c3ccc(C(=O)Nc4cccc5cccnc45)cc3)C(=O)[C@@H]12 (some centres not stated) | 1180 | 76 |  |  |
| Cc1cc(/C=C/c2ccc3cc(N(C)C)ccc3[n+]2C)c(C)n1-c1ccccc1 |  |  |  | Activity (HEK-293T [3]): Toxic |
| CC(=O)c1ccccc1NC(=O)[C@H]1CC[C@@H](N2C(=O)[C@@H]3[C@@H]4CC[C@@H](C4)[C@@H]3C2=O)CC1 | 23 | 91 | Dose-dependent effect | Activity (H9 [4]; record 2): 72% |
| O=C1[C@@H]2[C@@H]3CC[C@@H](C3)[C@@H]2C(=O)N1[C@H]1CC[C@H](C(=O)Nc2cccnc2Cl)CC1 | 169 | 13 | Dose-dependent effect | Activity (H9 [4]; record 2): 56% |
| CC(=O)c1ccc(NC(=O)c2ccc(N3C(=O)[C@@H]4[C@@H]5CC[C@@H](C5)[C@@H]4C3=O)cc2)cc1 |  | 41 |  |  |
| O=C1[C@@H]2[C@@H]3CC[C@@H](C3)[C@@H]2C(=O)N1[C@H]1CC[C@H](C(=O)Nc2cncc3ccccc23)CC1 | 55 | 89 | Dose-dependent effect | Activity (H9 [4]; record 2): 119% |
| N#Cc1ccc(NC(=O)c2ccc(N3C(=O)[C@@H]4[C@@H]5CC[C@@H](C5)[C@@H]4C3=O)cc2)cc1 | 317 | 70 | 1% |  |
| COc1ccc(NC(=O)c2ccc(N3C(=O)[C@@H]4[C@@H]5CC[C@@H](C5)[C@@H]4C3=O)cc2)cc1 |  | 50 |  |  |
| O=C1[C@@H]2[C@@H]3CC[C@@H](C3)[C@@H]2C(=O)N1[C@H]1CC[C@H](C(=O)Nc2cccc3cnccc23)CC1 | 161 | 87 |  |  |
| O=C(Nc1cccc2cccnc12)c1ccc(N2C(=O)[C@@H]3[C@H](C2=O)[C@@H]2C=C[C@H]3C2)cc1 |  |  | Dose-dependent effect | Stability [5]: Stable; inhibition (HEK-293T [6]): < 20%; Activity (HEK-293T [3]): Non-toxic |
| O=C(Nc1cccc2cccnc12)c1ccc(N2C(=O)[C@@H]3[C@@H]4CC[C@@H](C4)[C@@H]3C2=O)o1 |  | 0 |  |  |
| O=C1[C@@H]2[C@@H]3CC[C@@H](C3)[C@@H]2C(=O)N1[C@H]1CC[C@H](C(=O)Nc2ccccn2)CC1 | 109 | 82 | 3% |  |
| CCOc1ccccc1NC(=O)[C@H]1CC[C@H](N2C(=O)[C@@H]3[C@@H]4CC[C@@H](C4)[C@@H]3C2=O)CC1 | 190 | 78 |  |  |
| O=C1[C@@H]2[C@@H]3CC[C@@H](C3)[C@@H]2C(=O)N1c1ccc2c(c1)C(=O)N(c1cccc3cccnc13)C2=O |  | 15 |  |  |
| COC(=O)c1ccccc1NC(=O)[C@H]1CC[C@H](N2C(=O)[C@@H]3[C@@H]4CC[C@@H](C4)[C@@H]3C2=O)CC1 | 67 | 86 | Dose-dependent effect | Activity (H9 [4]; record 2): 38% |
| O=C1[C@@H]2[C@@H]3CC[C@@H](C3)[C@@H]2C(=O)N1[C@H]1CC[C@H](C(=O)Nc2cccnc2)CC1 | 120 | 89 | 15% | Stability [5]: Stable; inhibition (HEK-293T [6]): < 20% |
| O=C1[C@@H]2[C@@H]3CC[C@@H](C3)[C@@H]2C(=O)N1[C@H]1CC[C@@H](C(=O)Nc2cccc3cccnc23)CC1 | 57 | 90 | Dose-dependent effect | Activity (H9 [4]; record 2): 65% |
| O=C1[C@@H]2[C@@H]3CC[C@@H](C3)[C@@H]2C(=O)N1[C@H]1CC[C@H](C(=O)Nc2ccnc3ccccc23)CC1 | 109 | 90 |  |  |
| CC(=O)c1ccc(NC(=O)[C@H]2CC[C@H](N3C(=O)[C@@H]4[C@@H]5CC[C@@H](C5)[C@@H]4C3=O)CC2)cn1 | 590 | 56 | 3% | inhibition (HEK-293T [6]): < 20% |
| CN(C)c1ccc(NC(=O)c2ccc(N3C(=O)[C@@H]4[C@@H]5CC[C@@H](C5)[C@@H]4C3=O)cc2)cc1 |  | 25 |  |  |
| CC(=O)c1ccccc1NC(=O)[C@H]1CC[C@H](N2C(=O)[C@@H]3[C@@H]4CC[C@@H](C4)[C@@H]3C2=O)CC1 | 6 | 91 | 78% | Stability [5]: Stable; inhibition (HEK-293T [6]): < 20%; Activity (H9 [7]): Active |

| Structure (SMILES) | IC50 [1] [nM] | inhibition [2] [%] | Activity (H9 [4]) | further results |
| --- | --- | --- | --- | --- |
| O=C1CCCc2cccc(NC(=O)[C@H]3CC[C@H](N4C(=O)[C@@H]5[C@@H]6CC[C@@H](C6)[C@@H]5C4=O)CC3)c21 | 7 | 92 | 176% | inhibition (HEK-293T [6]): < 20%; Activity (H9 [7]): Active |
| O=C(Nc1ccccc1O)c1ccc(N2C(=O)[C@@H]3[C@@H]4CC[C@@H](C4)[C@@H]3C2=O)cc1 |  | 33 |  |  |
| COc1cc(Br)ccc1NC(=O)[C@H]1CC[C@H](N2C(=O)[C@@H]3[C@@H]4CC[C@@H](C4)[C@@H]3C2=O)CC1 | 37 | 82 | Dose-dependent effect | Activity (H9 [4]; record 2): 20%; inhibition (HEK-293T [6]): < 20% |
| O=C(Nc1cccc2cccnc12)c1ccc(N2C(=O)C3C(C2=O)[C@H]2CC[C@@H]3O2)cc1 (some centres not stated) | 605 | 49 | 2% |  |
| O=C1[C@@H]2[C@@H]3CC[C@@H](C3)[C@@H]2C(=O)N1[C@H]1CC[C@H](C(=O)Nc2nccc3ccccc23)CC1 | 95 | 88 | Dose-dependent effect | Activity (H9 [4]; record 2): 84% |
| COc1ccc(/C=C2/SC(=S)N(CCCC(=O)O)C2=O)cc1OC | 728 |  |  | Activity (HEK-293T [3]): Non-toxic; Activity (Embryonic stem cell): Active |
| O=C(Nc1cccc2cccnc12)c1ccc(N2C(=O)[C@@H]3[C@H]4CC[C@H](CC4)[C@@H]3C2=O)cc1 | 314 | 87 | 2% |  |
| O=C1[C@@H]2[C@@H]3CC[C@@H](C3)[C@@H]2C(=O)N1[C@H]1CC[C@H](C(=O)Nc2cccc3cccnc23)CC1 | 4 | 89 | 145% | inhibition (HEK-293T [6]): < 20%; Activity (H9 [7]): Active |
| O=C1[C@@H]2[C@@H]3CC[C@@H](C3)[C@@H]2C(=O)N1c1ccc(CNc2cccc3cccnc23)cc1 |  | 45 |  |  |
| O=C(Nc1cccc2cccnc12)c1ccc(N2C(=O)[C@@H]3[C@@H]4CC[C@@H](C4)[C@@H]3C2=O)cc1 | 24 | 93 | Dose-dependent effect | Activity (H9 [4]; record 2): 75% |
| O=C1c2ccccc2-c2cccc(NC(=O)[C@H]3CC[C@H](N4C(=O)[C@@H]5[C@@H]6CC[C@@H](C6)[C@@H]5C4=O)CC3)c21 | 194 | 88 | Dose-dependent effect | Activity (H9 [4]; record 2): 104% |
| O=C1[C@@H]2[C@@H]3CC[C@@H](C3)[C@@H]2C(=O)N1[C@H]1CC[C@H](C(=O)Nc2cccc3ncccc23)CC1 | 604 | 68 |  |  |
| O=C(Nc1cccc2cccnc12)c1ccc(N2C(=O)[C@@H]3[C@H](C2=O)[C@@H]2C=C[C@H]3CC2)cc1 | 412 | 83 |  |  |
| O=C1[C@@H]2[C@@H]3CC[C@@H](C3)[C@@H]2C(=O)N1[C@H]1CC[C@H](C(=O)Nc2ccncc2)CC1 | 80 | 84 | 3% |  |
| O=C(Nc1cccc2cccnc12)c1cccc(N2C(=O)[C@@H]3[C@@H]4CC[C@@H](C4)[C@@H]3C2=O)c1 |  | 0 |  |  |
| CC(=O)c1ncccc1NC(=O)[C@H]1CC[C@H](N2C(=O)[C@@H]3[C@@H]4CC[C@@H](C4)[C@@H]3C2=O)CC1 | 7 | 79 | 145% | inhibition (HEK-293T [6]): < 20%; Activity (H9 [7]): Active |
| O=C(Nc1cccc2ccccc12)c1ccc(N2C(=O)[C@@H]3[C@@H]4CC[C@@H](C4)[C@@H]3C2=O)cc1 | 1590 | 41 | 8% |  |
| O=C1[C@@H]2[C@@H]3CC[C@@H](C3)[C@@H]2C(=O)N1[C@H]1CC[C@H](C(=O)Nc2cncc(O)c2)CC1 | 152 | 86 | Dose-dependent effect | Activity (H9 [4]; record 2): 61% |
| O=C1[C@@H]2[C@@H]3CC[C@@H](C3)[C@@H]2C(=O)N1[C@H]1CC[C@H](C(=O)Nc2ccccc2O)CC1 | 484 | 76 |  |  |
| COc1ccccc1NC(=O)c1ccc(N2C(=O)[C@@H]3[C@@H]4CC[C@@H](C4)[C@@H]3C2=O)cc1 | 215 | 84 | 8% |  |
